# Measured values reported in ChEMBL document CHEMBL4706741, “De Novo Design, Synthesis, and Mechanistic Evaluation of Short Peptides That Mimic Heat Shock Protein 27 Activity” (ACS Med Chem Lett, 2021).
# Calls of active or inactive are those of the source. No cut-off for these calls is given here. Where a SMILES comes first, the peptide text is derived from it.
# How the values were obtained:
# Assay type in all cases: functional
# [1] = Chaperone like activity at heat-induced citrate synthase aggregation assessed as aggregation at 200 uM incubated for 5 mins followed by heat stimulation for 3 mins in 43 degC and measured after 60 mins by fluorimetric analysis (reference value: 100%); conditions: time 68.0 min
# In short: (§1)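 Thermal aggregation of citrate synthase (150 nM). Peptides were brought to 43 °C in buffer, and CS was added once the temperature had equilibrated. Light scattering at 360 nm was monitored over time. CS with 1% DMSO was set as 100% aggregation, with an Hsp27 (600 nM) chaperone reference run on the same day. Mean ± SEM of at least two or three independent experiments.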
# [2] = Chaperone like activity at heat-induced citrate synthase aggregation assessed as aggregation incubated for 5 mins followed by heat stimulation for 3 mins in 43 degC and measured after 60 mins by fluorimetric analysis relative to control; conditions: time 68.0 min; in short: as §1
# [3] = Chaperone like activity at Gdn-Cl/DTT-induced citrate synthase aggregation assessed as aggregation at 200 uM incubated for 5 mins followed by heat stimulation for 3 mins in 43 degC and measured after 60 mins by fluorimetric analysis (reference value: 100%); conditions: time 68.0 min
# In short: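 Citrate synthase (150 nM) unfolded with guanidine chloride and DTT at room temperature, then a small aliquot diluted into refolding buffer with peptide (200 μM) or Hsp27 (600 nM). Aggregation followed by light scattering for 1 h. The 1% DMSO control at 1 h was taken as 100% aggregation. Mean ± SEM of at least two independent experiments.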
# [4] = Chaperone like activity at kappa-casein amyloid formation at 200 uM measured upto 21 hrs by fluorescence based assay; conditions: time hrs <=21
# [5] = Chaperone like activity at heat-induced citrate synthase aggregation assessed as aggregation at 0.6 uM incubated for 5 mins followed by heat stimulation for 3 mins in 43 degC and measured after 60 mins by fluorimetric analysis (reference value: 100%); conditions: time 68.0 min; in short: as §1
# [6] = Chaperone like activity at heat-induced citrate synthase aggregation assessed as aggregation at 1.2 uM incubated for 5 mins followed by heat stimulation for 3 mins in 43 degC and measured after 60 mins by fluorimetric analysis (reference value: 100%); conditions: time 68.0 min; in short: as §1
# [7] = Chaperone like activity at heat-induced citrate synthase aggregation assessed as aggregation at 30 uM incubated for 5 mins followed by heat stimulation for 3 mins in 43 degC and measured after 60 mins by fluorimetric analysis (reference value: 100%); conditions: time 68.0 min; in short: as §1
# [8] = Chaperone like activity at heat-induced citrate synthase aggregation assessed as aggregation at 60 uM incubated for 5 mins followed by heat stimulation for 3 mins in 43 degC and measured after 60 mins by fluorimetric analysis (reference value: 100%); conditions: time 68.0 min; in short: as §1
# [9] = Chaperone like activity at heat-induced citrate synthase aggregation assessed as aggregation at 100 uM incubated for 5 mins followed by heat stimulation for 3 mins in 43 degC and measured after 60 mins by fluorimetric analysis (reference value: 100%); conditions: time 68.0 min; in short: as §1
# [10] = Chaperone like activity at heat-induced citrate synthase aggregation assessed as aggregation at 150 uM incubated for 5 mins followed by heat stimulation for 3 mins in 43 degC and measured after 60 mins by fluorimetric analysis (reference value: 100%); conditions: time 68.0 min; in short: as §1
# [11] = Chaperone like activity at kappa-casein amyloid formation at 10 to 200 uM measured upto 21 hrs by fluorescence based assay; conditions: dose 10-200 µM, time hrs <=21
molecule,measurement,setting,value
N[C@@H](Cc1c[nH]c2ccccc12)C(=O)N[C@@H](CC(=O)O)C(=O)N1CCC[C@H]1C(=O)N[C@@H](Cc1ccccc1)C(=O)O (H-WDPF-OH),Activity,[1],115%
H-DWDPF-OH,Activity,[1],110%
H-AWDPF-OH,Activity,[1],96%
H-SWDAF-OH,Activity,[1],80%
H-SWDPFRDW-OH,Activity,[1],13%
same,Activity,[2],Dose-dependent effect
same,Activity,[3],0%
H-SADPF-OH,Activity,[1],86%
H-SWAPF-OH,Activity,[1],81%
H-GPSWDPFRDW-OH,Activity,[1],46%
same,Activity,[2],Dose-dependent effect
same,Activity,[4],inactive
H-WDPFR-OH,Activity,[1],98%
H-SWDPFRD-OH,Activity,[1],57%
same,Activity,[3],52%
N[C@@H](CO)C(=O)N[C@@H](Cc1c[nH]c2ccccc12)C(=O)N[C@@H](CC(=O)O)C(=O)N1CCC[C@H]1C(=O)N[C@@H](Cc1ccccc1)C(=O)O,Activity,[1],46%
same,Activity,[5],92%
same,Activity,[6],75%
same,Activity,[7],73%
same,Activity,[8],63%
same,Activity,[9],23%
same,Activity,[10],15%
same,Activity,[2],Dose-dependent effect
same,Activity,[11],inactive
same,Activity,[3],63%
H-SWDPA-OH,Activity,[1],78%
N[C@H](CO)C(=O)N[C@H](Cc1c[nH]c2ccccc12)C(=O)N[C@H](CC(=O)O)C(=O)N1CCC[C@@H]1C(=O)N[C@H](Cc1ccccc1)C(=O)O,Activity,[1],90%
H-SWDPFR-OH,Activity,[1],96%
